Measured values: ChEMBL document CHEMBL1944562, “Design, synthesis of some new (2-aminothiazol-4-yl)methylester derivatives as possible antimicrobial and antitubercular agents” (2012)
≈ marks a conversion by molar mass, not a printed value.

Legend:
Format in all cases: functional
[1] = test system: Pseudomonas aeruginosa; experiment: Antibacterial activity against Pseudomonas aeruginosa ATCC 27853 at MIC after 3 to 4 days
In short: (§1)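 Agar well diffusion on seeded agar plates, 20 mL agar per dish, dried 1 h at 37 °C. Wells punched and loaded with test compound in DMSO at its MIC. DMSO-only control. Plates run in triplicate and kept 3-4 days at 37 °C. Inhibition zone diameter measured.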

[2] = test system: Mycolicibacterium smegmatis; experiment: Antitubercular activity against Mycobacterium smegmatis ATCC 19420 after 7 days by resazurin assay; settings: ATCC 19420, 168 h
In short: (§2)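 Middlebrook 7H9 broth with 10% OADC, culture adjusted to McFarland 2. 50 µL culture added to 150 µL fresh medium. Stocks at 2 mg/mL in DMF, tested first at 1, 10 and 100 µg/mL, then at 0.3125-5 µg/mL. DMF controls. After 7 days at 37 °C, 0.01% resazurin added. Blue-to-pink change read for MIC.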

[3] = test system: Pseudomonas aeruginosa; experiment: Antibacterial activity against Pseudomonas aeruginosa ATCC 27853 after 16 to 18 hrs by […]
[4] = test system: Aspergillus fumigatus; experiment: Antifungal activity against Aspergillus fumigatus NCIM N0.902 at MIC after 3 to 4 days
In short: (§3)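 Fungal suspension made by transferring a loopful of culture to 3 mL saline and seeding agar plates, 20 mL agar per dish, dried 1 h at 37 °C. Punched wells loaded with test compound in DMSO at its MIC. DMSO-only control. Triplicate plates held 3-4 days at 37 °C. Inhibition zone diameter measured.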

[5] = test system: Bacillus subtilis; experiment: Antibacterial activity against Bacillus subtilis at MIC after 3 to 4 days; in short: as §1
[6] = test system: Mycolicibacterium fortuitum; experiment: Antitubercular activity against Mycobacterium fortuitum ATCC 19542 after 7 days by resazurin assay; settings: ATCC 19542, 168 h; in short: as §2
[7] = test system: Mycobacterium tuberculosis; experiment: Antitubercular activity against Mycobacterium tuberculosis H37Rv assessed as growth inhibition after 7 days by resazurin assay
In short: (§4)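 M. tuberculosis H37Rv ATCC 27294 grown in Middlebrook 7H9 broth with 10% OADC and adjusted to McFarland 2. Culture was diluted 1:4 into fresh medium. Compounds came from 2 mg/mL DMF stocks, screened first at 1, 10 and 100, then at 0.3125–5. DMF-only controls were included. After 7 days at 37 °C, 0.01% resazurin was added; a blue-to-pink change marked growth, and the MIC was read.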

[8] = test system: Talaromyces marneffei; experiment: Antifungal activity against Penicillium marneffei after 3 to 4 days by serial plate dilution method
[9] = test system: Trichophyton mentagrophytes; experiment: Antifungal activity against Trichophyton mentagrophytes after 3 to 4 days by serial plate dilution method
[10] = test system: Staphylococcus aureus; experiment: Antibacterial activity against Staphylococcus aureus ATCC 25923 after 16 to 18 hrs by serial plate dilution method
[11] = test system: Escherichia coli; experiment: Antibacterial activity against Escherichia coli ATCC 25922 after 16 to 18 hrs by […]
[12] = test system: Aspergillus flavus; experiment: Antifungal activity against Aspergillus flavus NCIM N0.524 at MIC after 3 to 4 days; in short: as §3
[13] = test system: Escherichia coli; experiment: Antibacterial activity against Escherichia coli ATCC 25922 at MIC after 3 to 4 days; in short: as §1
[14] = test system: Klebsiella pneumoniae; experiment: Antibacterial activity against Klebsiella pneumoniae after 16 to 18 hrs by […]
[15] = test system: Aspergillus flavus; experiment: Antifungal activity against Aspergillus flavus NCIM N0.524 after 3 to 4 days by serial plate dilution method
[16] = test system: Mycobacterium tuberculosis; experiment: Antitubercular activity against Mycobacterium tuberculosis H37Rv after 7 days by resazurin assay; settings: 168 h; in short: as §4
[17] = test system: Candida albicans; experiment: Antifungal activity against Candida albicans after 3 to 4 days by serial plate dilution method
[18] = test system: Candida albicans; experiment: Antifungal activity against Candida albicans at MIC after 3 to 4 days; in short: as §3
[19] = test system: Trichophyton mentagrophytes; experiment: Antifungal activity against Trichophyton mentagrophytes at MIC after 3 to 4 days; in short: as §3
[20] = test system: Staphylococcus aureus; experiment: Antibacterial activity against Staphylococcus aureus ATCC 25923 at […] after 3 to 4 days; in short: as §1
[21] = test system: Klebsiella pneumoniae; experiment: Antibacterial activity against Klebsiella pneumoniae at MIC after 3 to 4 days; in short: as §1
[22] = test system: Aspergillus fumigatus; experiment: Antifungal activity against Aspergillus fumigatus NCIM N0.902 after 3 to 4 days by serial plate dilution method
[23] = test system: Bacillus subtilis; experiment: Antibacterial activity against Bacillus subtilis after 16 to 18 hrs by […]
[24] = test system: Talaromyces marneffei; experiment: Antifungal activity against Penicillium marneffei at MIC after 3 to 4 days; in short: as §3

SMILES	diameter of the inhibition zone (DIZ) [1] [mm]	MIC [2] [µg/mL]	diameter of the inhibition zone (DIZ) [4] [mm]	diameter of the inhibition zone (DIZ) [5] [mm]	MIC [6] [µg/mL]	growth inhibition (GI) [7] [%]	MIC [8] [µg/mL]	MIC [9] [µg/mL]	diameter of the inhibition zone (DIZ) [12] [mm]	diameter of the inhibition zone (DIZ) [13] [mm]	MIC [14] [µg/mL]	MIC [15] [µg/mL]	MIC [16] [µg/mL]	MIC [17] [µg/mL]	diameter of the inhibition zone (DIZ) [18] [mm]	diameter of the inhibition zone (DIZ) [19] [mm]	diameter of the inhibition zone (DIZ) [20] [mm]	diameter of the inhibition zone (DIZ) [21] [mm]	MIC [22] [µg/mL]	MIC [23] [µg/mL]	other results
Nc1nc(COC(=O)c2ccc(Cl)cc2)cs1	16	> 100	16	16	> 100	0	25 (≈ 93 µM)	6.25 (≈ 23.3 µM)	<10	16	6.25 (≈ 23.3 µM)	25 (≈ 93 µM)	> 100	25 (≈ 93 µM)	<10	16	16	16	6.25 (≈ 23.3 µM)	6.25 (≈ 23.3 µM)	MIC [3]: 6.25 µg/mL (≈ 23.3 µM); MIC [10]: 6.25 µg/mL (≈ 23.3 µM); MIC [11]: 6.25 µg/mL (≈ 23.3 µM); diameter of the inhibition zone (DIZ) [24]: <10 mm
Nc1nc(COC(=O)Cc2ccccc2OC(F)(F)F)cs1	<10	> 100	16	11	> 100	<90	6.25 (≈ 18.8 µM)	6.25 (≈ 18.8 µM)	16	11	25 (≈ 75.2 µM)	6.25 (≈ 18.8 µM)	5 (≈ 15 µM)	6.25 (≈ 18.8 µM)	16	16	11	<10	6.25 (≈ 18.8 µM)	12.5 (≈ 37.6 µM)	MIC [3]: 25 µg/mL (≈ 75.2 µM); MIC [10]: 12.5 µg/mL (≈ 37.6 µM); MIC [11]: 12.5 µg/mL (≈ 37.6 µM); diameter of the inhibition zone (DIZ) [24]: 16 mm
Nc1nc(COC(=O)Cc2cccc(C(F)(F)F)c2)cs1	16	10 (≈ 31.6 µM)	11	16	10 (≈ 31.6 µM)	95	25 (≈ 79 µM)	12.5 (≈ 39.5 µM)	11	16	12.5 (≈ 39.5 µM)	12.5 (≈ 39.5 µM)	0.625 (≈ 1.98 µM)	25 (≈ 79 µM)	<10	11	16	11	12.5 (≈ 39.5 µM)	6.25 (≈ 19.8 µM)	MIC [3]: 6.25 µg/mL (≈ 19.8 µM); MIC [10]: 6.25 µg/mL (≈ 19.8 µM); MIC [11]: 6.25 µg/mL (≈ 19.8 µM); diameter of the inhibition zone (DIZ) [24]: <10 mm
N#Cc1ccc(C(=O)OCc2csc(N)n2)cn1	16	> 100	16	16	> 100	0	25 (≈ 96.1 µM)	6.25 (≈ 24 µM)	<10	16	6.25 (≈ 24 µM)	25 (≈ 96.1 µM)	> 100	25 (≈ 96.1 µM)	<10	16	16	16	6.25 (≈ 24 µM)	6.25 (≈ 24 µM)	MIC [3]: 6.25 µg/mL (≈ 24 µM); MIC [10]: 6.25 µg/mL (≈ 24 µM); MIC [11]: 6.25 µg/mL (≈ 24 µM); diameter of the inhibition zone (DIZ) [24]: <10 mm
Nc1nc(COC(=O)c2c(F)cccc2Cl)cs1	11	10 (≈ 34.9 µM)	<10	16	10 (≈ 34.9 µM)	95	25 (≈ 87.2 µM)	25 (≈ 87.2 µM)	<10	<10	12.5 (≈ 43.6 µM)	25 (≈ 87.2 µM)	0.625 (≈ 2.18 µM)	12.5 (≈ 43.6 µM)	11	<10	16	11	25 (≈ 87.2 µM)	6.25 (≈ 21.8 µM)	MIC [3]: 12.5 µg/mL (≈ 43.6 µM); MIC [10]: 6.25 µg/mL (≈ 21.8 µM); MIC [11]: 25 µg/mL (≈ 87.2 µM); diameter of the inhibition zone (DIZ) [24]: <10 mm
O=C(O)c1cn(C2CC2)c2cc(N3CCNCC3)c(F)cc2c1=O [CIPROFLOXACIN]	16	–	–	21	–	–	–	–	–	30	6.25 (≈ 18.9 µM)	–	–	–	–	–	22	23	–	1.56 (≈ 4.71 µM)	–
Nc1nc(COC(=O)c2ccc([N+](=O)[O-])cc2)cs1	10	10 (≈ 35.8 µM)	16	10	10 (≈ 35.8 µM)	90	6.25 (≈ 22.4 µM)	6.25 (≈ 22.4 µM)	16	11	6.25 (≈ 22.4 µM)	6.25 (≈ 22.4 µM)	1 (≈ 3.58 µM)	6.25 (≈ 22.4 µM)	16	16	<10	16	6.25 (≈ 22.4 µM)	12.5 (≈ 44.8 µM)	MIC [3]: 12.5 µg/mL (≈ 44.8 µM); MIC [10]: 25 µg/mL (≈ 89.5 µM); MIC [11]: 12.5 µg/mL (≈ 44.8 µM); diameter of the inhibition zone (DIZ) [24]: 16 mm
N#Cc1ccccc1C(=O)OCc1csc(N)n1	16	> 100	11	<10	> 100	<90	25 (≈ 96.4 µM)	25 (≈ 96.4 µM)	11	16	12.5 (≈ 48.2 µM)	12.5 (≈ 48.2 µM)	5 (≈ 19.3 µM)	6.25 (≈ 24.1 µM)	16	<10	11	11	12.5 (≈ 48.2 µM)	25 (≈ 96.4 µM)	MIC [3]: 6.25 µg/mL (≈ 24.1 µM); MIC [10]: 12.5 µg/mL (≈ 48.2 µM); MIC [11]: 6.25 µg/mL (≈ 24.1 µM); diameter of the inhibition zone (DIZ) [24]: <10 mm
Nc1nc(COC(=O)C2(c3ccc(Cl)cc3)CC2)cs1	11	1 (≈ 3.24 µM)	<10	11	1.25 (≈ 4.05 µM)	90	25 (≈ 81 µM)	25 (≈ 81 µM)	<10	16	6.25 (≈ 20.2 µM)	25 (≈ 81 µM)	1 (≈ 3.24 µM)	25 (≈ 81 µM)	<10	<10	11	16	25 (≈ 81 µM)	12.5 (≈ 40.5 µM)	MIC [3]: 12.5 µg/mL (≈ 40.5 µM); MIC [10]: 12.5 µg/mL (≈ 40.5 µM); MIC [11]: 6.25 µg/mL (≈ 20.2 µM); diameter of the inhibition zone (DIZ) [24]: <10 mm
CO[C@H]1/C=C/O[C@@]2(C)Oc3c(C)c(O)c4c(O)c(c(/C=N/N5CCN(C)CC5)c(O)c4c3C2=O)NC(=O)/C(C)=C\C=C\[C@H](C)[C@H](O)[C@@H](C)[C@@H](O)[C@@H](C)[C@H](OC(C)=O)[C@@H]1C [RIFAMPIN]	–	1.5 (≈ 1.82 µM)	–	–	1.5 (≈ 1.82 µM)	95	–	–	–	–	–	–	0.5 (≈ 0.608 µM)	–	–	–	–	–	–	–	–
Cc1cc(C2CCCCC2)n(O)c(=O)c1.NCCO [CICLOPIROX OLAMINE]	–	–	25	–	–	–	6.25	6.25	25	–	–	6.25	–	6.25	20	27	–	–	6.25	–	diameter of the inhibition zone (DIZ) [24]: 20 mm
NNC(=O)c1ccncc1 [ISONIAZID]	–	50 (≈ 365 µM)	–	–	12.5 (≈ 91.1 µM)	95	–	–	–	–	–	–	0.7 (≈ 5.1 µM)	–	–	–	–	–	–	–	–
